Assay outcomes as filed in PubChem.
Only some compounds are listed: those with a hit (about 3.7% of all), similar ones and a draw of the others.
EBI2 antag – blocks human EBI2 receptor beta-arrestin signaling | 0.81% of 360,000 active | EBI2 beta-arrestin recruitment, luminescence, 7a,25-OHC stimulated | inhibition, % at 5 µM; in the data active = inhibition above about 38%;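 also: enzyme fragment complementation signal reports receptor beta-arrestin coupling in cells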
Target sequence (P32249 whole entry, looked up, the tested form may be a part): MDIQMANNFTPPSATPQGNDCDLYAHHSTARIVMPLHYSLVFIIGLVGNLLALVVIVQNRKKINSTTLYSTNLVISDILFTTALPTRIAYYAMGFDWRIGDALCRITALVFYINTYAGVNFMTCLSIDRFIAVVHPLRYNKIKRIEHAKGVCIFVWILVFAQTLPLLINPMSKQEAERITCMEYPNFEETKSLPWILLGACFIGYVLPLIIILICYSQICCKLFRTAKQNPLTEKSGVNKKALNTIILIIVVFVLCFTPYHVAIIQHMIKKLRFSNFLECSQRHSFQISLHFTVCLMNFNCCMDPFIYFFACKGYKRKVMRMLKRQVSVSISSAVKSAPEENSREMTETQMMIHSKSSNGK
MC4R ag barr – human MC4R agonism via beta-arrestin; P32245; U2OS MC4R beta-arrestin complementation, luminescence; percent of melanotan II response, DMSO zero; activation, % at 8.9 µM; 0.98% of 360,000 active;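 active = activation above a per-plate cutoff, the mean activation of sample wells on that plate plus 3 SD, cut at about 8% in these data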
Exocytosis inh – blocks lytic granule exocytosis | TALL-104 LAMP-1 surface exposure, flow cytometry; cells stimulated with thapsigargin and PMA | inhibition, % at 10 µM | 0.66% of 360,000 active;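 active = inhibition above about 55%, limit read from the data; inconclusive = no clear call, values can overlap the other calls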
MC4R antag cAMP – blocks human MC4R cAMP signaling. inhibition, % at 6.5 µM. MC4R-expressing cells, MTII-stimulated cAMP, LANCE TR-FRET. P32245. 0.48% of 360,000 active. AID 540295;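 active = inhibition above its plate's cutoff, the mean of tested wells on that plate plus 3 SD, cut at about 29% in these data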
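material = U2OS cells stably expressing human melanocortin 4 receptor (MC4R) | also added = Melanotan II challenge | dosing = single nominal compound dose of 6.5 µM | detection = TR-FRET with Eu-cAMP and labeled anti-cAMP, 671 nm | replication = singlicate | timing = compound 30 min, challenge 1 h, detection 1 h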
Myeloid diff 2 – compounds promoting myeloid differentiation | ER-HoxA9 myeloid progenitors, lysozyme-GFP differentiation, flow cytometry | calls only at 10 µM | 1% of 360,000 active | AID 624256;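 active = normalized GFP-positive differentiation at or above the plate's own cutoff, the solvent-only control mean plus 3 SD; inconclusive = no clear call, values can overlap the other calls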;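 also: cells exposed to compound for four days before flow analysis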
Each line names hits and unclear results; the compound was inactive in the other large screens; ! = not active in a repeat.

Cc1cccc(C)c1-n1c(C)nn(CCOc2ccccc2)c1=O	Myeloid diff 2 active
COc1ccc(-c2cc([C@H]3[C@@H]4C=CCC[C@@]4(C)C(=O)N3Cc3ccccc3)ccc2F)cc1OC	none
COc1cc([N+](=O)[O-])ccc1-c1ccc(/C=N/NC(=O)OC(C)(C)C)o1	none
N#C/C(=C/c1ccc(N2CCCCCC2)o1)c1cccc(F)c1	MC4R ag barr 8.7
COc1ccc(N2CCN(C(=O)CN3C(=O)NC4(CCCCCC4)C3=O)CC2)cc1	none
CC1=C(C(=O)N(C)C)CC(CC(=O)NC2CCCCC2)C(=O)N1Cc1ccc(F)cc1 (stereo not drawn)	none (no result: MC4R ag barr, MC4R antag cAMP)
CC(=O)Nc1nn(CC(C)C)c2nc3ccc(C)cc3cc12	none
CN(CC(=O)Nc1cccc(F)c1)C(=O)c1cc([N+](=O)[O-])ccc1N1CCCCC1	none
Clc1ccc(Oc2ncnc3oc(-c4ccccc4)cc23)cc1	none
O=C(CC1C(=O)NCCN1Cc1ccc(F)cc1)NCCCn1cccn1 (stereo not drawn)	none
CC1(C)S[C@@H]2[C@H](NC(=O)[C@H](N)c3ccccc3)C(=O)N2[C@H]1C(=O)O	Myeloid diff 2 active!
O=C(CSc1ccc(Cl)cc1)Nn1cnnc1	Myeloid diff 2 active
CCOC(=O)c1cnc(-n2nc(C)cc2C)nc1NC(C)c1ccccc1 (stereo not drawn)	EBI2 antag 51
CC(NC(=O)/C(C#N)=C/c1ccco1)c1ccccc1 (stereo not drawn)	none
O=C(Nc1ccc(-c2nnn(CC(=O)N3CCN(C(=O)c4ccco4)CC3)n2)cc1)c1ccc(F)cc1	none
Cn1c(C(=O)Nc2ccc3c(c2)OCCO3)cc2c(=O)n(C)c3ccccc3c21	Exocytosis inh 80, Myeloid diff 2 inconclusive
COc1ccccc1N(C)S(=O)(=O)c1ccc(C(=O)NCCc2ccc(F)cc2)cc1	none
COC(=O)/C=C1\SC(=NC(=O)c2ccc(C)cc2)NC1=O	none
CN(CCc1ccccn1)Cc1ccc(Cl)c(Cl)c1	none
Cc1cc(=O)oc2cc(O[C@@H]3O[C@H](CO)[C@H](O)[C@H](O)[C@H]3O)ccc12	none
CC(=O)C(=Nc1ccc(Cl)cc1Cl)NNc1cccc(Cl)c1	Exocytosis inh 85
CCCOc1ccccc1/C=C(\C#N)C(=O)Nc1cccc(C)n1	Myeloid diff 2 active
CC(C)N(C(=O)[C@H]1C[C@H](CC(=O)NCCCn2ccnc2)C(=O)N2CCc3c([nH]c4ccc(Cl)cc34)[C@]12C)C(C)C	none
C#CCOCCOCCOCCNc1nc(N2CCN(C(=O)C([C@@H](C)O)n3cc([C@@H](N)CCCCN)nn3)CC2)nc(N2CCN(C(=O)[C@H](CCCCN)n3cc([C@@H](N)[C@H](C)CC)nn3)CC2)n1 (stereo partly drawn)	none
CC(=O)Nc1ccccc1C(=O)C(=O)Nc1ccc(C(=O)NCC2CCCO2)cc1 (stereo not drawn)	Myeloid diff 2 active
COC(=O)CCc1sc(NC2CCCCC2)nc1-c1ccc(OC)cc1	none
Cc1cc(Cl)cc(Cl)c1OCC(=O)NCc1ccco1	none
CCOC(=O)C1=C(C)C/C(=N\NC(=O)c2ccccc2O)CC1	none
Cc1ccccc1OCc1nnc(SCC(=O)Nc2ccc3nc(SCC(=O)NC(C)(C)C)sc3c2)n1C	MC4R ag barr 11, Exocytosis inh 77
N#Cc1c(C(F)(F)F)cc(-c2ccco2)nc1SCc1ccncc1	Myeloid diff 2 active
CCCCOc1ccc(/C(O)=C2/C(=O)C(=O)N(CCCOC)C2c2ccncc2)cc1 (stereo not drawn)	none
O=C(N/N=C/c1ccco1)c1cc(Br)ccc1OCc1ccccc1	MC4R ag barr 9.4
Cc1nc2ccccn2c1-c1csc(Nc2cccc(O)c2)n1	none (no result: Myeloid diff 2)
CCCc1cc(=O)[nH]c(SCC(=O)N2CC3(C)CC2CC(C)(C)C3)n1 (stereo not drawn)	none
O=C1c2cccc3cccc(c23)C(=O)C1(O)O	Exocytosis inh 71.3
COc1ccc2cc(C[C@@H]3CC[C@@H](CNC(N)=O)O3)ccc2c1	none
CCN(CC)CCNc1ccc2nnc(CCNS(=O)(=O)c3ccc(C)cc3)n2n1	none
O=C1/C(=C\c2ccccc2)CN(C(=O)CCN2CCCCC2)C/C1=C/c1ccccc1	EBI2 antag 52, Exocytosis inh 83, Myeloid diff 2 inconclusive
O=C(CSc1ccccc1)NCCCc1ccccc1	none
CCn1nc(NC(=O)Cc2ccc(OC)cc2)c2cc3cccc(C)c3nc21	MC4R ag barr 9.3
COC(=O)c1ccc(NC(=O)c2nc(S(=O)(=O)Cc3cccc(C)c3)ncc2Cl)cc1	EBI2 antag 47
CNc1ccccc1C(C)(C)c1cc(-c2cccc(OC)c2)no1	Myeloid diff 2 active
CCOc1ccc(C(=O)NC(=S)Nc2ccc(N3CCCCC3)cc2)cc1[N+](=O)[O-]	MC4R ag barr 47
CCC(=O)N1CCCc2cc(S(=O)(=O)N3CCN(c4ccccc4F)CC3)ccc21	Myeloid diff 2 active
Cc1ccc(-c2nc3cc(NC(=O)C(C)C)ccc3o2)cc1C	none
O=C(NCCN1CCOCC1)c1cc2sccc2n1Cc1ccc(Cl)cc1	Myeloid diff 2 active
Cc1ccc(CNc2oc(COc3ccccc3Cl)nc2C#N)cc1	EBI2 antag 47, MC4R ag barr 9.5
COc1ccc(C(=O)COC(=O)CCNS(=O)(=O)c2ccccc2)c(OC)c1	none
O=C(NNC1=NCCC1)C1CC1	Myeloid diff 2 active
CC(=O)NC(Cc1ccccc1)C(=O)Oc1ccc2ccccc2c1 (stereo not drawn)	none
Cc1ccc(O)c(NC(=O)c2cccc(S(=O)(=O)N3CCCCC3)c2)c1	Myeloid diff 2 active
O=C1Nc2ccc(Br)cc2/C1=C/C(=O)c1ccc2c(c1)OCO2	EBI2 antag 85
CCOC(=O)CCc1c(C)c2ccc(OCc3ccc([N+](=O)[O-])cc3)cc2oc1=O	MC4R ag barr 13.1
C=CCn1c(=NC(=O)c2cc(-c3cccs3)nc3ccccc23)sc2cc(S(N)(=O)=O)ccc21	none
C#CCOCCOCCOCCNc1nc(N2CCN(C(=O)[C@H](CCCN=C(N)N)n3cc(C(N)[C@@H](C)CC)nn3)CC2)nc(N2CCN(C(=O)[C@H](CCC(=O)O)n3cc([C@@H](N)CC(N)=O)nn3)CC2)n1 (stereo partly drawn)	Myeloid diff 2 active
COc1cc(CN2CCc3c([nH]c4ccccc34)C2)cc(OC)c1	Myeloid diff 2 active
COc1ccc(CNC(=O)Cc2c(C(=O)O)[nH]c3ccccc23)c(OC)c1	Myeloid diff 2 active
O=C(/C=C\c1cn(-c2ccccc2)nc1-c1ccc2c(c1)OCCO2)N1CCOCC1	MC4R ag barr 8.5
CCN(CC)C(=O)C(C)N(C#N)c1nc(SC)nc(N(C)C)n1 (stereo not drawn)	none
CCc1ccc2nc(N3CCN(C(=O)C(C)(C)C)CC3)sc2c1	Myeloid diff 2 active
CC1(C)CC(Cc2ccc(Cl)nc2)N(C(=O)OC(C)(C)C)C1 (stereo not drawn)	none
CCCCCCCC[n+]1cccc(C(=O)N(CC)CC)c1	none
CC(=O)C1=C(C)NC(SCC(=O)c2cc(Cl)ccc2Cl)=C(C#N)C1c1ccco1 (stereo not drawn)	Myeloid diff 2 inconclusive
Cc1nn(Cc2ccccc2Cl)c(C)c1NC(=O)c1cc(-c2ccc(F)cc2)on1	MC4R ag barr 8.9
O=C(NC(c1ccc(Cl)cc1)c1cc(Cl)c2cccnc2c1O)c1cccnc1 (stereo not drawn)	EBI2 antag 65
Cc1cc(/C=C2/SC(=S)N(c3cccc(C(F)(F)F)c3)C2=O)c(C)n1-c1cccnc1	Myeloid diff 2 active
CN(C)c1ccc(S(=O)(=O)c2ccc(Cl)cc2)cc1	MC4R ag barr 8.3
